Columns and labels:
Format in all cases: functional
MDA-MB-231 [1] = experiment: Growth inhibition of human MDA-MB-231 cells at 25 ug/ml after 24 hrs by MTT colorimetric assay; conditions: MDA-MB-231, 24 h, read-out: GI
Method in brief: (§1)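 Cells kept in RPMI 1640 with 10% FBS, 1% L-glutamine and penicillin-streptomycin at 37 °C, 5% CO2, and harvested with trypsin-EDTA. Seeded at 4 × 10⁴ cells/well, grown 24 h, then exposed to compound for 24 h at 37 °C. Medium replaced with phenol red-free medium, MTT (2 mg/ml) added for 4 h, formazan dissolved in isopropanol, A492 read. Inhibition taken versus untreated control wells; mean ± SD of three independent experiments.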

MDA-MB-231 [2] = experiment: Growth inhibition of human MDA-MB-231 cells at 50 ug/ml after 24 hrs by MTT colorimetric assay; conditions: MDA-MB-231, 24 h, read-out: GI; method in brief: as §1
MCF7 [3] = experiment: Growth inhibition of human MCF7 cells at 25 ug/ml after 24 hrs by MTT colorimetric assay; conditions: MCF7, 24 h, read-out: GI; method in brief: as §1
MCF7 [4] = experiment: Growth inhibition of human MCF7 cells at 50 ug/ml after 24 hrs by MTT colorimetric assay; conditions: MCF7, 24 h, read-out: GI; method in brief: as §1
T47D = experiment: Growth inhibition of human T47D cells at 25 ug/ml after 24 hrs by MTT colorimetric assay; conditions: read-out: GI; method in brief: as §1

SMILES	inhibition of growth at 25 µg/mL (MDA-MB-231 [1])	inhibition of growth at 50 µg/mL (MDA-MB-231 [2])	inhibition of growth at 25 µg/mL (MCF7 [3])	inhibition of growth at 50 µg/mL (MCF7 [4])	inhibition of growth at 25 µg/mL (T47D)
COc1cc(C(O)[C@H]2C(=O)OC[C@@H]2Cc2ccc3c(c2)OCO3)cc(OC)c1OC (mixture of isomers)	-1.9%	10.2%	5.2%	37.7%	50.1%
O=C1OC[C@H](Cc2ccc3c(c2)OCO3)[C@H]1[C@H](O)c1ccccc1Cl	34.8%	47.3%	15.8%	7.5%	50.2%
O=C1OC[C@H](Cc2ccc3c(c2)OCO3)[C@H]1[C@H](O)c1ccc([N+](=O)[O-])cc1	17.9%	20.1%	24.6%	17.9%	–
COc1cccc(C(O)[C@H]2C(=O)OC[C@@H]2Cc2ccc3c(c2)OCO3)c1 (mixture of isomers)	14.5%	41.9%	-3.8%	12.2%	–
COc1ccc(C(O)[C@H]2C(=O)OC[C@@H]2Cc2ccc3c(c2)OCO3)cc1 (mixture of isomers)	10.1%	48.8%	42.7%	22.4%	–
O=C1OC[C@H](Cc2ccc3c(c2)OCO3)[C@H]1C(O)c1ccccc1[N+](=O)[O-] (mixture of isomers)	7.9%	35.1%	21.9%	-0.2%	38.1%
O=C1OC[C@H](Cc2ccc3c(c2)OCO3)[C@H]1[C@@H](O)c1ccccc1Cl	19%	26.4%	8.5%	31.9%	52.9%
CC/C(=C(\c1ccccc1)c1ccc(OCCN(C)C)cc1)c1ccccc1 [TAMOXIFEN]	58.6%	67.7%	65.7%	25%	67.8%
O=C1OC[C@H](Cc2ccc3c(c2)OCO3)[C@H]1Cc1ccccc1	26.2%	36.2%	17%	46%	61.9%
O=C1OC[C@H](Cc2ccc3c(c2)OCO3)[C@H]1C(O)c1ccc([N+](=O)[O-])cc1 (mixture of isomers)	22.5%	29%	7.2%	38.8%	–
COc1cccc2c1C(=O)c1c(O)c3c(c(O)c1C2=O)C[C@@](O)(C(=O)CO)C[C@@H]3O[C@H]1C[C@H](N)[C@H](O)[C@H](C)O1 [DOXORUBICIN]	57.9%	48.8%	54.6%	31.8%	60%

From ChEMBL document CHEMBL1629421, “Isochaihulactone analogues: synthesis and anti-proliferative activity of novel dibenzylbutyrolactones” (2010)
